Source: paper PMC11755176 (ACS Omega, 2025)

Tests used:
[1] = system: nonsmall cell lung cancer cells (A549); assay: MTT cytotoxicity assay, A549; type: cell-based; details: for IC50: Homo sapiens, A549, 72 h, read-out: IC50 A549; for IC50 A549: MTT assay, 72 h incubation, mean ± SD of three independent experiments
Method in brief: (§1)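 Cells kept in DMEM with 10% FBS and 1% penicillin-streptomycin at 37 °C, 5% CO2. Seeding: A549 5 × 10^3, HeLa 1 × 10^3, Vero 2 × 10^3 cells/well. After 16−18 h, medium replaced with graded compound concentrations for 72 h. MTT 0.5 mg/mL for 3 h; formazan dissolved in DMSO; A570 (reference 630 nm). IC50 by nonlinear regression; doxorubicin positive control.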

[2] = system: human cervical carcinoma cells (HeLa); assay: MTT cytotoxicity assay, HeLa; type: cell-based; details: 72 h incubation, mean ± SD of three independent experiments
Method in brief: as §1

[3] = system: A549 cells; assay: Apoptosis analysis; type: cell-based; details: compared to untreated, Figure 4A,B
[4] = system: HCT 116 colorectal cancer cells; details: cited from earlier work
[5] = system: HeLa cells; assay: Apoptosis analysis; type: cell-based, human; details: both tested concentrations, Figure 4C,D
[6] = system: NCI-H187 cancer cell line; details: previously reported; cited from earlier work
[7] = system: Vero cells; assay: MTT cytotoxicity assay, Vero; type: cell-based; details: 72 h incubation, mean ± SD of three independent experiments
Method in brief: as §1

O=C1C[C@@H](c2ccccc2)Oc2c(Cc3ccccc3O)c(O)c(Cc3ccccc3O)c(O)c21 [Compound 7, dichamanetin]
IC50 [1]: 14.9 ± 0.6 µM
IC50 HeLa [2]: inactive
apoptosis induction (in words) [3]: moderate level of apoptosis

O=C1C[C@@H](c2ccccc2)Oc2cc(O)cc(O)c21 [Compound 4, pinocembrin]
cytotoxic activity (in words) [4]: exhibit cytotoxic activity
IC50 A549 [1]: inactive
apoptosis induction (in words) [5]: increased apoptotic cells in a dose-dependent manner
IC50 NCI-H187 [6]: inactive

O=C1C[C@@H](c2ccccc2)Oc2cc(O)c(Cc3ccccc3O)c(O)c21 [Compound 5, isochamanetin]
IC50 A549 [1]: inactive
IC50 Vero [7]: inactive
IC50 HeLa [2]: inactive

COc1cccc2c1C(=O)c1c(O)c3c(c(O)c1C2=O)C[C@@](O)(C(=O)CO)C[C@@H]3O[C@H]1C[C@H](N)[C@H](O)[C@H](C)O1 [doxorubicin, reference compound]
IC50 [1]: 0.04 µM
